Converted amounts (≈) assume the structure as drawn. The source made the active and inactive calls. No cut-off for these calls is given here.
What was measured:
HeLa [1] = test: Induction of necrosis in human HeLa cells at 20 uM after 48 hrs by Hoechst 33258/propidium iodide staining based phase contrast microscopic analysis; assay type: functional
Outline: (§1)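 Cells in 48-well plates treated with 0.5, 10, 20 or 40 µM for 24 and 48 h. Values are read at 48 h, 20 µM for test agents and 0.5 µM for controls. Staining is Hoechst 33258/propidium iodide double staining with fluorescence microscopy. Blue nuclei are viable or early-to-mid apoptotic, and pink nuclei are late apoptotic or necrotic. Apoptosis and necrosis are scored from chromatin condensation as % of cells. Cells are grown at 37 °C in 5% CO2 in RPMI, DMEM or McCoy's 5A with 10–15% heat-inactivated FCS.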

SAOS-2 [2] = test: Induction of apoptosis in human Saos2 cells at 20 uM after 48 hrs by Hoechst 33258/propidium iodide staining based phase contrast microscopic analysis; assay type: functional; outline: as §1
[3] = tested on: Staphylococcus epidermidis; test: Antimicrobial activity against Staphylococcus epidermidis ATCC 12228 assessed as zone of inhibition at 30 uL for 24 hrs at 37 degC by disk diffusion test; assay type: functional, organism-based
Outline: (§2)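 Compound (30 µL of a fresh 1000 µg/mL DMSO stock) goes into a 6 mm well cut in Mueller Hinton agar inoculated with 0.1 mL broth culture adjusted to 0.5 McFarland (about 1×10^8 cells/mL). Plates are incubated 24 h at 37 °C, then zone of inhibition diameter is measured in mm.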

MCF7 [4] = test: Antiproliferative activity against human MCF7 cells after 24 and 72 hrs by MTT assay; assay type: functional, cell-based
Outline: (§3)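 ATCC human cell lines are kept in RPMI, DMEM or McCoy's 5A with 10–15% heat-inactivated FCS at 37 °C and 5% CO2. They are seeded at 1×10^4–1×10^5 cells/mL in 48-well plates and exposed to 0.5, 10, 20 or 40 µM. Viability is read by MTT (590 nm) at 24 and 72 h. Growth is expressed relative to untreated cells and IC50 is fitted, in triplicate.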

Saccharomyces cerevisiae = test: Antimicrobial activity against Saccharomyces cerevisiae ATCC 9763 assessed as zone of inhibition at 30 uL for 24 hrs at 30 degC by disk diffusion test; assay type: functional, organism-based
Outline: (§4)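 Agar well diffusion on Mueller Hinton agar seeded with 0.1 mL broth culture (18–24 h), adjusted to 0.5 McFarland (about 1×10^8 bacteria or 1×10^6 yeast cells/mL). A 6 mm well is filled with 30 µL of compound from a fresh 1000 µg/mL DMSO stock. Plates are held at 30 °C for 24 h and inhibition zone diameter is read in mm.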

Caco-2 [5] = test: Induction of necrosis in human Caco2 cells at 20 uM after 48 hrs by Hoechst 33258/propidium iodide staining based phase contrast microscopic analysis; assay type: functional; outline: as §1
Candida tropicalis = test: Antimicrobial activity against Candida tropicalis assessed as zone of inhibition at 30 uL for 24 hrs at 30 degC by disk diffusion test; assay type: functional, organism-based; outline: as §4
Bacillus thuringiensis [6] = test: Antimicrobial activity against Bacillus thuringiensis assessed as zone of inhibition at 30 uL for 24 hrs at 30 degC by disk diffusion test; assay type: functional; outline: as §4
Candida albicans = test: Antimicrobial activity against Candida albicans ATCC 10231 assessed as zone of inhibition at 30 uL for 24 hrs at 30 degC by disk diffusion test; assay type: functional, organism-based; outline: as §4
Bacillus subtilis [7] = test: Antimicrobial activity against Bacillus subtilis ATCC 6633 for 24 hrs by microdillution method; assay type: functional
Outline: (§5)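 Broth microdilution. Compound is dissolved in DMSO (2 mg/mL) and diluted in Mueller Hinton broth as two-fold serial dilutions from 256 to 0.125 µg/mL. Bacteria are pre-grown in nutrient broth at 30 °C, and the final inoculum is about 10^6 cfu/mL. Tests are incubated 37 °C for 24 h. MIC is the lowest concentration giving complete inhibition. Streptomycin is the positive control.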

Nakaseomyces glabratus = test: Antimicrobial activity against Candida glabrata assessed as zone of inhibition at 30 uL for 24 hrs at 30 degC by disk diffusion test; assay type: functional, organism-based; outline: as §4
HL-60 [8] = test: Induction of necrosis in human HL60 cells at 20 uM after 48 hrs by Hoechst 33258/propidium iodide staining based phase contrast microscopic analysis; assay type: functional; outline: as §1
Bacillus cereus [9] = test: Antimicrobial activity against Bacillus cereus ATCC 11778 for 24 hrs by microdillution method; assay type: functional; outline: as §5
HL-60 [10] = test: Antiproliferative activity against human HL60 cells after 24 and 72 hrs by MTT assay; assay type: functional, cell-based; outline: as §3
SAOS-2 [11] = test: Induction of necrosis in human Saos2 cells at 20 uM after 48 hrs by Hoechst 33258/propidium iodide staining based […] microscopic analysis; assay type: functional; outline: as §1
MCF7 [12] = test: Induction of apoptosis in human MCF7 cells at 20 uM after 48 hrs by Hoechst 33258/propidium iodide staining based phase contrast microscopic analysis; assay type: functional; outline: as §1
HL-60 [13] = test: Induction of apoptosis in human HL60 cells at 20 uM after 48 hrs by Hoechst 33258/propidium iodide staining based phase contrast microscopic analysis; assay type: functional; outline: as §1
Escherichia coli = test: Antimicrobial activity against Escherichia coli ATCC 25922 assessed as zone of inhibition at 30 uL for 24 hrs at 37 degC by disk diffusion test; assay type: functional, organism-based; outline: as §2
Pseudomonas aeruginosa = test: Antimicrobial activity against Pseudomonas aeruginosa ATCC 35032 assessed as zone of inhibition at 30 uL for 24 hrs at 37 degC by disk diffusion test; assay type: functional, organism-based; outline: as §2
HeLa [14] = test: Antiproliferative activity against human HeLa cells after 24 and 72 hrs by MTT assay; assay type: functional, cell-based; outline: as §3
HeLa [15] = test: Induction of apoptosis in human HeLa cells at 20 uM after 48 hrs by Hoechst 33258/propidium iodide staining based phase contrast microscopic analysis; assay type: functional; outline: as §1
Bacillus subtilis [16] = test: Antimicrobial activity against Bacillus subtilis ATCC 6633 assessed as zone of inhibition at 30 uL for 24 hrs at 30 degC by disk diffusion test; assay type: functional; outline: as §4
Proteus vulgaris = test: Antimicrobial activity against Proteus vulgaris ATCC 33420 assessed as zone of inhibition at 30 uL for 24 hrs at 37 degC by disk diffusion test; assay type: functional, organism-based; outline: as §2
Micrococcus luteus = test: Antimicrobial activity against Micrococcus luteus ATCC 9341 assessed as zone of inhibition at 30 uL for 24 hrs at 30 degC by disk diffusion test; assay type: functional, organism-based; outline: as §4
Salmonella typhimurium = test: Antimicrobial activity against Salmonella typhimurium ATCC 14028 assessed as zone of inhibition at 30 uL for 24 hrs at 37 degC by disk diffusion test; assay type: functional, organism-based; details: Salmonella enterica subsp. enterica serovar Typhimurium; outline: as §2
HT-29 [17] = test: Antiproliferative activity against human HT-29 cells after 24 and 72 hrs by MTT assay; assay type: functional, cell-based; outline: as §3
Cyberlindnera jadinii = test: Antimicrobial activity against Candida utilis ATCC 9950 assessed as zone of inhibition at 30 uL for 24 hrs at 30 degC by disk diffusion test; assay type: functional, organism-based; outline: as §4
Bacillus cereus [18] = test: Antimicrobial activity against Bacillus cereus ATCC 11778 assessed as zone of inhibition at 30 uL for 24 hrs at 30 degC by disk diffusion test; assay type: functional; outline: as §4
Caco-2 [19] = test: Induction of apoptosis in human Caco2 cells at 20 uM after 48 hrs by Hoechst 33258/propidium iodide staining based phase contrast microscopic analysis; assay type: functional; outline: as §1
Caco-2 [20] = test: Antiproliferative activity against human Caco2 cells after 24 and 72 hrs by MTT assay; assay type: functional, cell-based; outline: as §3
Enterococcus faecalis = test: Antimicrobial activity against Enterococcus faecalis ATCC 29212 assessed as zone of inhibition at 30 uL for 24 hrs at 37 degC by disk diffusion test; assay type: functional, organism-based; outline: as §2
Bacillus thuringiensis [21] = test: Antimicrobial activity against Bacillus thuringiensis for 24 hrs by microdillution method; assay type: functional; outline: as §5
HT-29 [22] = test: Induction of necrosis in human HT-29 cells at 20 uM after 48 hrs by Hoechst 33258/propidium iodide staining based phase contrast microscopic analysis; assay type: functional; outline: as §1
HT-29 [23] = test: Induction of apoptosis in human HT-29 cells at 20 uM after 48 hrs by Hoechst 33258/propidium iodide staining based phase contrast microscopic analysis; assay type: functional; outline: as §1
[24] = Antiproliferative activity against human Saos2 cells after 24 and 72 hrs by MTT assay; assay type: functional, cell-based; details: SAOS-2; outline: as §3
Klebsiella pneumoniae = test: Antimicrobial activity against Klebsiella pneumoniae ATCC 13882 assessed as zone of inhibition at 30 uL for 24 hrs at 37 degC by disk diffusion test; assay type: functional, organism-based; outline: as §2
MCF7 [25] = test: Induction of necrosis in human MCF7 cells at 20 uM after 48 hrs by Hoechst 33258/propidium iodide staining based phase contrast microscopic analysis; assay type: functional; outline: as §1
Staphylococcus aureus = test: Antimicrobial activity against Staphylococcus aureus ATCC 25923 assessed as zone of inhibition at 30 uL for 24 hrs at 37 degC by disk diffusion test; assay type: functional, organism-based; outline: as §2

Row | Structure (SMILES) | Activity (HeLa [1]) [%] | Activity (SAOS-2 [2]) [%] | diameter of the inhibition zone (DIZ) [3] | IC50 (MCF7 [4]) [µM] | diameter of the inhibition zone (DIZ) (Saccharomyces cerevisiae) | Activity (Caco-2 [5]) [%] | diameter of the inhibition zone (DIZ) (Candida tropicalis) | diameter of the inhibition zone (DIZ) (Bacillus thuringiensis [6]) | diameter of the inhibition zone (DIZ) (Candida albicans) | diameter of the inhibition zone (DIZ) (Nakaseomyces glabratus) | Activity (HL-60 [8]) [%] | IC50 (HL-60 [10]) [µM] | Activity (SAOS-2 [11]) [%] | Activity (MCF7 [12]) [%] | Activity (HL-60 [13]) [%] | diameter of the inhibition zone (DIZ) (Escherichia coli) | diameter of the inhibition zone (DIZ) (Pseudomonas aeruginosa) | IC50 (HeLa [14]) [µM] | Activity (HeLa [15]) [%] | diameter of the inhibition zone (DIZ) (Bacillus subtilis [16]) | also measured
1 | CC(=O)O[C@H]1CC[C@]2(C)[C@H]3CC=C4[C@@H]5CC(C)(C)CC[C@]5(C(=O)OCc5ccccc5)CC[C@@]4(C)[C@]3(C)CC[C@H]2[C@]1(C)C=O | 68 | 0 | inactive | 65.2 | inactive | 37 | inactive | inactive | inactive | inactive | 51 | 6.74 | 45 | 5 | 3 | inactive | inactive | 287 | 2 | inactive | MIC (Bacillus subtilis [7]): inactive; MIC (Bacillus cereus [9]): inactive; diameter of the inhibition zone (DIZ) (Proteus vulgaris): inactive; diameter of the inhibition zone (DIZ) (Micrococcus luteus): inactive; diameter of the inhibition zone (DIZ) (Salmonella typhimurium): inactive; IC50 (HT-29 [17]): 10.3 µM; diameter of the inhibition zone (DIZ) (Cyberlindnera jadinii): inactive; diameter of the inhibition zone (DIZ) (Bacillus cereus [18]): inactive; Activity (Caco-2 [19]): 1%; IC50 (Caco-2 [20]): 51.1 µM; diameter of the inhibition zone (DIZ) (Enterococcus faecalis): inactive; MIC (Bacillus thuringiensis [21]): inactive; Activity (HT-29 [22]): 29%; Activity (HT-29 [23]): 0.7%; IC50 [24]: 10.7 µM; diameter of the inhibition zone (DIZ) (Klebsiella pneumoniae): inactive; Activity (MCF7 [25]): 36%; diameter of the inhibition zone (DIZ) (Staphylococcus aureus): inactive
2 | CC(=O)O[C@H]1CC[C@]2(C)[C@H]3CC=C4[C@@H]5CC(C)(C)CC[C@]5(C(=O)O)CC[C@@]4(C)[C@]3(C)CC[C@H]2[C@]1(C)/C=N/NC(N)=S | 65 | 2 | inactive | 7.5 | inactive | 29 | inactive | 14 mm | inactive | inactive | 67 | 12.8 | 61 | 6 | 2 | inactive | inactive | 110 | 2 | 14 mm | MIC (Bacillus subtilis [7]; ATCC 6633, 24 h): 32 mg/L (≈ 54.6 µM); MIC (Bacillus cereus [9]; ATCC 11778, 24 h): 32 mg/L (≈ 54.6 µM); diameter of the inhibition zone (DIZ) (Proteus vulgaris): inactive; diameter of the inhibition zone (DIZ) (Micrococcus luteus): inactive; diameter of the inhibition zone (DIZ) (Salmonella typhimurium): inactive; IC50 (HT-29 [17]): 13.3 µM; diameter of the inhibition zone (DIZ) (Cyberlindnera jadinii): inactive; diameter of the inhibition zone (DIZ) (Bacillus cereus [18]): 14 mm; Activity (Caco-2 [19]): 3%; IC50 (Caco-2 [20]): 30.4 µM; diameter of the inhibition zone (DIZ) (Enterococcus faecalis): inactive; MIC (Bacillus thuringiensis [21]): 32 mg/L (≈ 54.6 µM); Activity (HT-29 [22]): 26%; Activity (HT-29 [23]): 3%; IC50 [24]: 10.1 µM; diameter of the inhibition zone (DIZ) (Klebsiella pneumoniae): inactive; Activity (MCF7 [25]): 63%; diameter of the inhibition zone (DIZ) (Staphylococcus aureus): inactive
